Results reported in ChEMBL document CHEMBL5126598, “Defined stereoisomers of 2″-amino NAD+ and their activity against human sirtuins and a bacterial (ADP-ribosyl) transferase” (Bioorg Med Chem, 2022).

What was measured:
[1] = target: T1, NAD-dependent protein deacetylase sirtuin-1 (Homo sapiens) (UniProt Q96EB6); experiment: Inhibition of human SIRT1 using fluorogenic ZMAL as substrate at 100 uM incubated for 4 hrs in the presence of beta-NAD+ as cofactor by fluorescence based microplate reader analysis relative to control
T1 sequence (whole entry): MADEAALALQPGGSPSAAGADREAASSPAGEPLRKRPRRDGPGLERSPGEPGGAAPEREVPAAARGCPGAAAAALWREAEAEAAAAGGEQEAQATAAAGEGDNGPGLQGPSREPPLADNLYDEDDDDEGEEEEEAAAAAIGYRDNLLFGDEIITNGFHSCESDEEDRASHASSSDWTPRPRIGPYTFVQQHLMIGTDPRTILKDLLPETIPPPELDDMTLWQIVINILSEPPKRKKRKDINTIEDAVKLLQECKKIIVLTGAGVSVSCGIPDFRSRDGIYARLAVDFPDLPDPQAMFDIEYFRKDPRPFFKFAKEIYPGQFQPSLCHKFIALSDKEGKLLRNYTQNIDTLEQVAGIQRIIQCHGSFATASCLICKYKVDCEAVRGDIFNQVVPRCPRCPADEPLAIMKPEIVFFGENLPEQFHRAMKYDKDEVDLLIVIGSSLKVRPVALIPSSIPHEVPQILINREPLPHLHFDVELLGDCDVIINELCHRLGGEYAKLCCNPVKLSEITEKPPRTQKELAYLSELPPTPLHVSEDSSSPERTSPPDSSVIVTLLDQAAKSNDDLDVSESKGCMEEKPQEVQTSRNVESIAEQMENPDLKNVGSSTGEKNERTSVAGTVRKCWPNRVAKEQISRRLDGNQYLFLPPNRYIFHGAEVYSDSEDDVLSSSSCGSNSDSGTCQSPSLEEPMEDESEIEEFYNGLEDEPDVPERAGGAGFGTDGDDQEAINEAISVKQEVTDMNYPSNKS
In short: (§1)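 Recombinant SIRT1, SIRT2 or SIRT3 (0.5 U) in 50 mM Tris/HCl, 137 mM NaCl, 2.7 mM KCl with ZMAL 10.5 μM, β-NAD+ 500 μM and 8.3% (v/v) DMSO (final), plus compound; 4 h at 37 °C with shaking. Trypsin stop solution containing 8 mM nicotinamide added, 20 min at 37 °C, then fluorescence read. Single concentrations tested first; IC50 only for near-complete inhibitors; means of 3 experiments.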

[2] = Chemical stability of the compound in sirtuin assay buffer at pH 8.0 assessed as nicotinamide cleavage measured every 30 mins for 4 hrs by HPLC analysis; type: physicochemical; settings: read-out: Activity
[3] = target: T2, NAD-dependent protein deacetylase sirtuin-3, mitochondrial (Homo sapiens) (UniProt Q9NTG7); experiment: Inhibition of human SIRT3 using fluorogenic ZMAL as substrate at 100 uM incubated for 4 hrs in the presence of beta-NAD+ as cofactor by fluorescence based microplate reader analysis relative to control; in short: as §1
T2 sequence (whole entry): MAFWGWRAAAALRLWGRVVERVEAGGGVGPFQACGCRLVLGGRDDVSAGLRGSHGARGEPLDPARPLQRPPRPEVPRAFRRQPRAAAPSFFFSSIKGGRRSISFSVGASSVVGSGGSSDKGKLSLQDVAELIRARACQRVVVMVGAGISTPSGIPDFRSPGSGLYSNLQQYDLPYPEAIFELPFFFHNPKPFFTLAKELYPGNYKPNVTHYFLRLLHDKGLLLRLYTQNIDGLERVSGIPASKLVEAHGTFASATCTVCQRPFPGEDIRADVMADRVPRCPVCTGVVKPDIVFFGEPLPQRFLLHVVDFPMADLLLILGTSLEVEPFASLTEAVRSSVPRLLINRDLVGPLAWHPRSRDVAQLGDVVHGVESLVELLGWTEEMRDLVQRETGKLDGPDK

[4] = test system: Photorhabdus luminescens; experiment: Displacement of [32P]NAD+ from Photorhabdus luminescens TccC3hvr ART domain assessed as inhibition of ADP-ribosylation of alpha-skeletal muscle actin at 100 uM preincubated for 15 mins followed by TccC3hvr addition and measured after 6 mins by SDS-PAGE based autoradiography; settings: time 21.0 min
In short: (§2)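 α-Skeletal muscle actin 1 μM with 1 μM NAD+ plus [32P]NAD+ (0.5 μCi per sample) in G buffer (5 mM Tris-HCl, 0.2 mM CaCl2, 0.2 mM ATP, 0.5 mM DTT, pH 8.0). Compound (10, 30 or 100 μM) preincubated 15 min at 21 °C, then 70 nM TccC3hvr ART domain added; 6 min at 21 °C, stopped with SDS Laemmli buffer. SDS-PAGE (12.5%), autoradiography; % inhibition versus control.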

[5] = target: T2, NAD-dependent protein deacetylase sirtuin-3, mitochondrial (Homo sapiens); experiment: Inhibition of human SIRT3 using fluorogenic ZMAL as substrate at 250 uM incubated for 4 hrs in the presence of beta-NAD+ as cofactor by fluorescence based microplate reader analysis relative to control; in short: as §1
[6] = target: T3, SIRT2 (NAD-dependent protein deacetylase sirtuin-2) (Homo sapiens, UniProt Q8IXJ6); experiment: Chemical stability of the compound in sirtuin assay buffer at pH 8.0 assessed as human SIRT2 mediated nicotinamide cleavage measured upto 4 hrs in the presence of ZMAL substrate by HPLC analysis; type: ADME; settings: pH 8, probe ZMAL substrate, read-out: Activity
T3 sequence (Q8IXJ6 whole entry): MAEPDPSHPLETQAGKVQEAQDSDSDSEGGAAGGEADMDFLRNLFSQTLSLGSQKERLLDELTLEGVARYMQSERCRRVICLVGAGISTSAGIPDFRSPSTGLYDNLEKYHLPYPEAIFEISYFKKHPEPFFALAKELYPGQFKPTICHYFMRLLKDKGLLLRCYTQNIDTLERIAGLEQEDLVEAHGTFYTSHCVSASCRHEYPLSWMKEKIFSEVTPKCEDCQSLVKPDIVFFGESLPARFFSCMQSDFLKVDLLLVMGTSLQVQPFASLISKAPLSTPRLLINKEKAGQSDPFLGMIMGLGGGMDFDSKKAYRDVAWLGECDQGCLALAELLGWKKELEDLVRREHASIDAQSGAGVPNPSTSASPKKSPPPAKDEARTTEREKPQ

[7] = target: T4, NAD-dependent protein deacetylase sirtuin-2 (Homo sapiens, UniProt Q8IXJ6); experiment: Inhibition of human SIRT2 using fluorogenic ZMAL as substrate incubated for 4 hrs in the presence of beta-NAD+ as cofactor by fluorescence based microplate reader analysis; in short: as §1
T4 sequence (Q8IXJ6 whole entry): T3 sequence (Q8IXJ6 whole entry)

[8] = test system: Photorhabdus luminescens; experiment: Displacement of [32P]NAD+ from Photorhabdus luminescens TccC3hvr ART domain assessed as inhibition of ADP-ribosylation of alpha-skeletal muscle actin preincubated for 15 mins followed by TccC3hvr addition and measured after 6 mins by SDS-PAGE based autoradiography; settings: dose 10-100 µM, time 21.0 min, DDE = dose-dependent effect; in short: as §2
[9] = target: T1, NAD-dependent protein deacetylase sirtuin-1 (Homo sapiens); experiment: Inhibition of human SIRT1 using fluorogenic ZMAL as substrate at 250 uM incubated for 4 hrs in the presence of beta-NAD+ as cofactor by fluorescence based microplate reader analysis relative to control; in short: as §1
[10] = target: T2, NAD-dependent protein deacetylase sirtuin-3, mitochondrial (Homo sapiens); experiment: Inhibition of human SIRT3 using fluorogenic ZMAL as substrate at 1 mM incubated for 4 hrs in the presence of beta-NAD+ as cofactor by fluorescence based microplate reader analysis relative to control; in short: as §1
[11] = target: T5, NAD-dependent protein deacetylase sirtuin-1 (Homo sapiens, UniProt Q96EB6); experiment: Inhibition of human SIRT1 using fluorogenic ZMAL as substrate incubated for 4 hrs in the presence of beta-NAD+ as cofactor by fluorescence based microplate reader analysis; in short: as §1
T5 sequence (Q96EB6 whole entry): T1 sequence (whole entry)

[12] = target: T6, NAD-dependent protein deacetylase sirtuin-2 (Homo sapiens) (UniProt Q8IXJ6); experiment: Inhibition of human SIRT2 using fluorogenic ZMAL as substrate at 250 uM incubated for 4 hrs in the presence of beta-NAD+ as cofactor by fluorescence based microplate reader analysis relative to control; in short: as §1
T6 sequence (whole entry): T3 sequence (Q8IXJ6 whole entry)

[13] = Chemical stability of the compound in sirtuin assay buffer at pH 8.0 assessed as nicotinamide cleavage measured every 60 mins for 4 hrs by HPLC analysis; type: physicochemical; settings: read-out: Activity

Row | inhibition [1] | degraded at 4 h [2] | inhibition [3] | inhibition [4] | inhibition [5] | metabolised at 4 h [6] | IC50 [7] | inhibition [8] | inhibition [9] | inhibition [10] | IC50 [11] | inhibition [12] | degraded at 4 h [13] | Compound
1 | 18% | 8.4% | 12% | 77% | 19% | 15.1% | 151 µM | Dde | 65% |  |  |  |  | NC(=O)c1ccc[n+]([C@@H]2O[C@H](COP(=O)(O)OP(=O)(O)OC[C@H]3O[C@@H](n4cnc5c(N)ncnc54)[C@H](O)[C@@H]3O)[C@@H](O)[C@H]2N)c1
2 |  |  |  |  |  |  | 153 µM |  |  | 47% | 176 µM |  |  | NC(=O)c1ccc[n+]([C@@H]2O[C@H](COP(=O)(O)OP(=O)(O)OC[C@H]3O[C@@H](n4cnc5c(N)ncnc54)[C@H](O)[C@@H]3O)[C@@H](O)[C@@H]2N)c1
3 |  |  |  |  | 34% |  |  |  |  |  |  | 21% |  | [N-]=[N+]=N[C@@H]1C([n+]2cccc(C(N)=O)c2)O[C@H](COP(=O)(O)OP(=O)(O)OC[C@H]2O[C@@H](n3cnc4c(N)ncnc43)[C@H](O)[C@@H]2O)[C@H]1O (stereo partly specified)
4 | 13% |  | 8% |  | 13% | 4.1% | 118 µM |  | 63% |  |  |  | 4.1% | NC(=O)c1ccc[n+]([C@H]2O[C@H](COP(=O)(O)OP(=O)(O)OC[C@H]3O[C@@H](n4cnc5c(N)ncnc54)[C@H](O)[C@@H]3O)[C@@H](O)[C@H]2N)c1
